# Screens: PubChem, several laboratories
# IEC-6 tox: cytotoxicity in IEC-6 intestinal epithelial cells, primary screen, cytotoxicity control for KLF5 inhibitor project, cell-based, luminescence; IEC-6 cytotoxicity, luminescence viability; hit rate 0.78% among 290,000; inhibition, % at 5 µM;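 also: 0% = plate median of test compound wells and 100% = cytotoxic reference compound wells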
# APP transl inh: inhibitors of APP translation via 5'UTR reporter, primary screen, APP 5'UTR luciferase, SH-SY5Y cells. SH-SY5Y APP 5'UTR-luciferase reporter, luminescence. inhibition, % at 2 µM. hit rate 0.82% among 190,000. AID 1285, 2008;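 active = inhibition above a set limit, derived from the sample mean plus 3 SD, cut at about 45% in these data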
# MT stabilize HCS: microtubule stabilizers in HeLa cells, primary screen, imaging, high-content imaging | HeLa tubulin immunostaining HCS, 24 h; share of cells brighter than vehicle mean+2SD | % tubulin-high responders, % at 10 µM | hit rate 0.83% among 200,000 | AID 2205, 2009;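 active = plate Z-score above 3 for both tubulin-high and condensed-nucleus cell shares, with cell loss under 80%, at 10 µM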;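 also: anti alpha tubulin signal scored within the nucleus-defined area of each cell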
# BaF3 parental: parental Ba/F3 cell viability inhibition, counter-screen for JAK2V617F inhibitor project, murine pro-B, CellTiter-Glo luminescence; hit rate 1.1% among 220,000; AID 1486, 2009; inhibition, % at 5.6 µM; CellTiter-Glo ATP luminescence;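 active = inhibition above a per-campaign cutoff, the mean inhibition of all tested compounds plus 3 SD, cut at about 27% in these data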;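 also: 0% = DMSO wells and 100% = JAK Inhibitor I control wells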
# Ba/F3 V617F tox: reduced viability of JAK2V617F-dependent Ba/F3 cells, primary screen, JAK2V617F inhibitor project, cell-based, Ba/F3 EpoR-JAK2V617F, luminescence. ATP luminescence. inhibition, % at 5.6 µM. AID 1446, 2008. hit rate 1.1% among 220,000;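 active = inhibition above the campaign mean plus 3 SD over all tested compounds, cut at about 24% in these data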;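 also: cytokine-independent growth of Ba/F3 cells driven by EpoR plus mutant JAK2; 0% = DMSO-treated cells and 100% = JAK inhibitor I control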
# b-catenin transl: modulators of beta-catenin nuclear translocation, primary screen, imaging, HeLa cells, immunofluorescence, high-content. AID 1665, 2009. nuclear translocation activity, % at 5 µM. hit rate 0.3% among 190,000;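 active = nuclear translocation activity above 50% at 5 µM, with a well cell count of 50 or more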;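 also: per-cell ratio of nuclear to cytoplasmic median beta-catenin stain intensity; plate controls were DMSO negative control for no effect and GSK-3 inhibitor IX positive control for full effect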
#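 Assay system: human HeLa cells, native beta-catenin; doses: 5 µM primary, 0.02–20 µM confirmation; incubation: compound treatment 24 h, 37°C, 5% CO2; technique: fluorescence imaging of beta-catenin antibody stain plus DAPI; measure: % activation, nuclear-to-cytoplasmic median beta-catenin signal ratio per cell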
# IEC-6 tox confirm: cytotoxic compounds in IEC-6 epithelial cells, confirmation, cytotoxicity control, cell-based, luminescence | shares compounds with IEC-6 tox | hit rate 63% among 1,900 | inhibition, % at 5 µM | IEC-6 rat intestinal epithelial viability;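 also: 0% = vehicle and 100% = reference cytotoxic drug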
# Active calls of the source: *; / = no result shown. In the library only some 2.2% were active in any assay of this set; here they are far more common. Rule as the data show it, unless noted: active = inhibition above about 22%; inactive = the rest.
SMILES,IEC-6 tox,APP transl inh,MT stabilize HCS,BaF3 parental,Ba/F3 V617F tox,b-catenin transl,IEC-6 tox confirm
COc1cc(C(=O)OCC(=O)Nc2ccc(C)cc2)cc(OC)c1OC,2,/,/,/,/,/,/
CCN1CCN(Cc2ccc(NC(=O)c3ccc(C)c(NC(=O)C(=O)c4c[nH]c5ccccc45)c3)cc2C(F)(F)F)CC1,55*,/,/,/,/,19,-1
O=C(CN1CCc2cc3c(cc2C1)OCCCO3)Nc1c(F)cccc1F,6,/,/,/,/,/,/
CCC(C)OC(=O)c1[nH]c2c(c1C)C(=O)CC(c1ccc(N(C)C)cc1)C2 (centres undefined),5,-22,2,6,3,0,/
CCc1cc(C(=O)NC2CCCc3c2cnn3-c2cccc(C)c2C)n(C)n1 (centres undefined),31*,/,/,/,/,/,25*
CCN(CC)C(=N)/C(C#N)=N/Nc1ccc(C)cc1,5,/,/,-2,1,1,/
O=C(O)c1ccc(N/N=C/c2ccc(-c3ccc(Br)cc3)o2)cc1,28*,/,/,/,/,/,28*
COc1ccc(C2/C(=C(/O)c3ccc(C)cc3)C(=O)C(=O)N2CCCN2CCOCC2)cc1 (centres undefined),-6,/,/,/,/,/,/
Cc1oc(-c2cccc(Cl)c2)nc1CN1CCC(C(=O)NCCCN2CC(C)CC(C)C2)CC1 (centres undefined),22*,/,/,/,/,/,53*
COc1cccc(/C=N/NC(=O)c2cc3c(OC)c(OC)ccc3[nH]2)c1OC,55*,57*,11,42*,54*,25,42*
O=C(/C=C/c1c(Cl)cccc1Cl)N1CCN(c2ncccn2)CC1,-4,7,2,-3,-5,2,/
COc1ccc(C)cc1NS(=O)(=O)c1ccc(-c2cnc(C3CC3)o2)cc1,90*,/,/,/,/,/,62*
CCc1nc(N)nc(N)c1-c1ccc(Cl)cc1,49*,-9,3,97*,97*,/,36*
COc1ccc(N2CCCC2)c(NC(=O)c2ccc([N+](=O)[O-])o2)c1,33*,/,/,/,/,/,13
Cc1cc(C(=O)Cn2ncc(Cl)c(Cl)c2=O)c(C)n1CC(F)(F)F,100*,75*,3,79*,44*,-4,19
CCOC(=O)c1c(C)[nH]c(C(=O)N/N=C/c2cc([N+](=O)[O-])ccc2O)c1C,11,/,/,/,/,/,/
O=C(Nc1cccc(NC(=O)c2ccccc2Cl)c1)c1ccc([N+](=O)[O-])o1,101*,/,/,/,/,/,49*
COC(=O)CNc1nc(Cl)nc(NC2CCCCC2)n1,4,/,/,/,/,/,/
O=C(NCCCn1ccnc1)c1ccc(S(=O)(=O)N2CCOCC2)cc1,-1,6,3,7,3,0,/
O=C(N/N=C/c1c(-c2ccccc2)[nH]c2ccccc12)c1cccnc1,58*,-32,18*,55*,64*,39,23*
CCc1cccc(C)c1NC(=S)N(CCOC)C(C)c1ccco1 (centres undefined),-2,/,/,2,0,1,/
Cc1ccc(SCC(=O)c2c(C)nc3cc(C)ccn23)cc1,7,17,7,-2,-2,-2,/
Cc1onc(-c2ccccc2)c1C(=O)Nc1cc(C(F)(F)F)ccc1N1CCOCC1,77*,70*,33*,81*,84*,70*,50*
CC(=O)c1ccc(NS(=O)(=O)c2ccc(-c3cnc(C4CC4)o3)cc2)cc1,2,/,/,/,/,/,/
Cc1cc(NCCCn2ccnc2)n2ncc(-c3ccc(Cl)cc3)c2n1,33*,-253,4,12,4,/,27*
COc1ccc(/C=N\N=C2/SC(CC(=O)O)C(=O)N2c2ccc(O)cc2)cc1OC (centres undefined),-10,-5,2,4,-2,1,/
C=CCn1c(C)nnc1SCC(=O)Nc1nccs1,-5,/,/,/,/,/,/
